The source of these data is ChEMBL document CHEMBL1128540, “Synthesis and quantitative structure-activity relationships of dequalinium analogues as K+ channel blockers: investigation into the role of the substituent at position 4 of the quinoline ring” (J Med Chem, 1995).

By IC50 is commonly meant the concentration that gives 50% inhibition.

Assay [1] can be described thus: Equieffective molar ratio(EMR) to that of the dequalinium, causing 50% inhibition of AHP(action potential). Type of assay: functional. The gist of the method:
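AHP inhibition in cultured rat sympathetic neurones. Each compound was tested at two to four concentrations on at least three cells, with dequalinium run as reference in the same series (one to three compounds per series). EMR is the ratio of test compound to dequalinium concentration giving 50% AHP inhibition within the same experiment. Test concentrations above 10–30 μM were generally avoided.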

Assay [2] has as its target Small conductance calcium-activated potassium channel (Rattus norvegicus, UniProt P70604+P70606+P70605). Put plainly: The SKCa-blocking action was assessed by its ability to inhibit the after hyperpolarization (AHP) in cultured rat sympathetic neurones. Conditions: sympathetic neuron. Type of assay: functional, cell-based. The gist of the method:
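SKCa block was read as inhibition of the after-hyperpolarization following action potentials in cultured rat sympathetic neurones. Each compound was tested at two to four concentrations on at least three cells, and IC50 was taken for 50% AHP inhibition. Concentrations above 10–30 μM were generally avoided. Dequalinium was included as reference in each series.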

As for `Cc1cc[n+](CCCCCCCCCC[n+]2ccc(C)c3ccccc32)c2ccccc12`, in assay [1], the EMR worked out at 26. Further, the IC50 in assay [2] turned out to be 14500 nM.
For `[O-]c1cc[n+](CCCCCCCCCC[n+]2ccc([O-])c3ccccc32)c2ccccc12`, the EMR in assay [1] was above 10. The IC50 in assay [2] is above 10000 nM.
In the case of `c1ccc(Oc2cc[n+](CCCCCCCCCC[n+]3ccc(Oc4ccccc4)c4ccccc43)c3ccccc23)cc1`, in assay [1], the EMR is 6.5. Besides, in assay [2], the IC50 was 2700 nM.
For `Nc1ccc2c(NCc3ccccc3)cc[n+](CCCCCCCCCC[n+]3ccc(NCc4ccccc4)c4ccc(N)cc43)c2c1` the same measures were 0.9 and 500 nM.
As for `Cc1cc(N)c2ccccc2[n+]1CCCCCCCCCC[n+]1c(C)cc(N)c2ccccc21.[Cl-].[Cl-]` [DEQUALINIUM CHLORIDE], in assay [1], the EMR was 1. Also, the IC50 in assay [2] is 740 nM.
Consider `Nc1cc[n+](CCCCCCCCCC[n+]2ccc(N)c3ccccc32)c2ccccc12`, for which the EMR in assay [1] turned out to be 1.3. Besides, the IC50 in assay [2] was found to be 1400 nM.
For `Nc1c2c([n+](CCCCCCCCCC[n+]3c4c(c(N)c5ccccc53)CCCC4)c3ccccc13)CCCC2` the same measures were 0.9 and 1000 nM.
Consider `c1ccc(Nc2cc[n+](CCCCCCCCCC[n+]3ccc(Nc4ccccc4)c4ccccc43)c3ccccc23)cc1`, for which the EMR in assay [1] is 3.4. For the same compound, the IC50 in assay [2] was 2400 nM.
As to `CN(C)c1cc[n+](CCCCCCCCCC[n+]2ccc(N(C)C)c3ccccc32)c2ccccc12`, in assay [1], the EMR was determined as 1.4. Besides, the IC50 in assay [2] was determined as 1400 nM.
Regarding `CN(c1ccccc1)c1cc[n+](CCCCCCCCCC[n+]2ccc(N(C)c3ccccc3)c3ccccc32)c2ccccc12`, in assay [1], the EMR stood at 1.7. Also, the half-maximal inhibitory concentration (IC50) in assay [2] was 1400 nM.
Turning to `CC(=O)O[C@H]1C[C@@H]2CC[C@@H]3[C@H](CC[C@@]4(C)[C@H]3C[C@H]([N+]3(C)CCCCC3)[C@@H]4OC(C)=O)[C@@]2(C)C[C@@H]1[N+]1(C)CCCCC1.[Br-].[Br-]` [PANCURONIUM BROMIDE], the IC50 in assay [2] was 6800 nM.
For the compound `c1ccc2c(c1)ccc[n+]2CCCCCCCCCC[n+]1cccc2ccccc21`, the EMR in assay [1] was 15. For the same compound, the 50% inhibitory concentration (IC50) in assay [2] was 21000 nM.
For `c1ccc(CNc2cc[n+](CCCCCCCCCC[n+]3ccc(NCc4ccccc4)c4ccccc43)c3ccccc23)cc1` the same measures were 0.7 and 520 nM.
Take `COc1cc2c3cc1Oc1cc(ccc1O)C[C@@H]1c4c(cc(OC)c(O)c4Oc4ccc(cc4)C[C@@H]3N(C)CC2)CC[N+]1(C)C.[Cl-]`: the IC50 in assay [2] was 7500 nM.
With `CC(=O)Nc1cc[n+](CCCCCCCCCC[n+]2ccc(NC(C)=O)c3ccccc32)c2ccccc12`, the EMR in assay [1] is 5.5. In assay [2], the IC50 worked out at 4500 nM.
For the compound `COc1cc(OC)c(CNc2cc[n+](CCCCCCCCCC[n+]3ccc(NCc4c(OC)cc(OC)cc4OC)c4ccccc43)c3ccccc23)c(OC)c1`, the EMR in assay [1] was found to be 1. The IC50 in assay [2] was determined as 600 nM.
